Measured values from different studies.
Target: Mitogen-activated protein kinase 15 (MAPK15, Homo sapiens, UniProt Q8TD08)
One construct used (Q8TD08 1-544): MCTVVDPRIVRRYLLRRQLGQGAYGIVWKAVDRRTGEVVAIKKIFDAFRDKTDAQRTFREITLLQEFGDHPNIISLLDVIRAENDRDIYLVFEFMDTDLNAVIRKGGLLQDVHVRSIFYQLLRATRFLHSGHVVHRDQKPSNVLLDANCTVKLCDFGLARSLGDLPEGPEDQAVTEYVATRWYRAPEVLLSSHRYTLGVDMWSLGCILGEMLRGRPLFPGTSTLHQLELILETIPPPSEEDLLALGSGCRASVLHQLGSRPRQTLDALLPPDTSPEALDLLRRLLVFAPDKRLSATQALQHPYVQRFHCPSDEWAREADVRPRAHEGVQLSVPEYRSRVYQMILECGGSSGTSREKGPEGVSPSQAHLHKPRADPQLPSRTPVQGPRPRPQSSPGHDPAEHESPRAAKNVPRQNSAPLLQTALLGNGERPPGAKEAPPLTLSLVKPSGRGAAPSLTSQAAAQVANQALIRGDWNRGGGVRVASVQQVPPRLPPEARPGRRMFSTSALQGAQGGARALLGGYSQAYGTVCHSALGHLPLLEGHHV

Structure (SMILES)	test	setting	quantity	result
C[C@@]1(Cc2ccc(C#N)cc2)C(=O)N(c2cc(Cl)cc(Cl)c2)c2ncc(C(=O)NC3(c4nc(C5CCC5)no4)CC3)n21	cell-free assay, competition with immobilised ligand	1 µM	remaining binding	100%
Oc1cccc(-c2nc(N3CCOCC3)c3oc4ncccc4c3n2)c1	enzyme activity, inhibitor	10 µM	remaining activity	87%
N#CC1(c2ccccn2)CCN(Cc2cc(C(=O)N3CCCC3)c(=O)n3ccccc23)CC1	cell-free assay, competition with immobilised ligand	1 µM	remaining binding	92%
Cc1sc(C(=O)NC2COC2)cc1-n1cc(NC(=O)Nc2c(F)cccc2Cl)cn1	enzyme activity, inhibitor	10 µM	remaining activity	103%
CO[C@@H](C)c1c(Nc2ccc([C@@H](N(C)C(=O)C3CCS(=O)(=O)CC3)C(F)(F)F)cc2)cnc2cc(Cl)nn12	cell-free assay, competition with immobilised ligand	1 µM	remaining binding	81%
COc1cc(Nc2cnc(C#N)c(O[C@H](C)CN(C)C)n2)ncc1-c1cnn(C)c1	enzyme activity, inhibitor, radiometric	1 µM	remaining activity	101%
COc1cc(/C=C/C(=O)CC(=O)/C=C/c2ccc(O)c(OC)c2)ccc1O	enzyme activity, inhibitor	1 µM	activity vs control	77%
Cc1ccc(C(=O)Nc2ccc(CN3CCN(C)CC3)c(C(F)(F)F)c2)cc1C#Cc1cnc2cccnn12	enzyme activity, inhibitor	23.5 nM	remaining activity	77%
FC(F)(F)Oc1cccc(-c2cnc3ccc(-c4ccncc4)nn23)c1	enzyme activity, inhibitor, radiometric	1 µM	activity vs control	29%
CC(C)(C)C(=O)c1sc(NC2CCCCC2)nc1N	enzyme activity, inhibitor	10 µM	remaining activity	43%
Cn1c(=O)n(-c2ccc(C(C)(C)C#N)cc2)c2c3cc(-c4cnc5ccccc5c4)ccc3ncc21	enzyme activity, inhibitor	10 µM	remaining activity	94%
CC(C)(C)c1nc2c(s1)c1nc(N)ncc1c1ccc(NS(=O)(=O)c3c(F)cccc3F)c(F)c12	enzyme activity, inhibitor, radiometric	1 µM	remaining activity	81%
Cn1cnc(Br)c1C1=CN(c2ncnc3[nH]cnc23)CCS1	enzyme activity, inhibitor, radiometric	50 nM	inhibition	17.1%
O=C(Nc1cccnn1)N1CCC(=Cc2cccc(Oc3ccc(C(F)(F)F)cn3)c2)CC1	cell-free assay, competition with immobilised ligand	1 µM	remaining binding	83%
